# Measurements taken from ChEMBL document CHEMBL2163344, “Immunomodulatory properties of novel nucleotide oligomerization domain 2 (nod2) agonistic desmuramyldipeptides” (J Med Chem, 2012).
# Activity calls are given as the source filed them. No cut-off for these calls is given here.
# Assays:
# PBMC [1] = assay: Immunomodulatory activity in human PBMCs assessed as increase in PMA/ionomycin-induced IL-12p70 release at 20 uM incubated for 18 hrs by multiplexed cytokine assay; assay type: functional, cell-based
# Summary of the method: (§1)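 Ficoll-isolated human PBMC, 1 × 10^6 cells per well, treated with 20 μM compound (DMSO ≤0.1%) plus PMA 3.33 ng/mL and ionomycin 500 nM for 18 h at 37 °C, 5% CO2. Cell-free supernatant cytokines measured by CBA human inflammatory kit on a flow cytometer against recombinant standards. Reported as % of PMA/ionomycin-only release; duplicates, three experiments, three donors.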
# PBMC [2] = assay: Immunomodulatory activity in human PBMCs assessed as increase in PMA/ionomycin-induced IL-1beta release at 20 uM incubated for 18 hrs by multiplexed cytokine assay; assay type: functional, cell-based; summary of the method: as §1
# [3] = Cytotoxicity against human PBMCs assessed as residual metabolic activity at 20 uM after 18 hrs by MTS assay; assay type: ADME, cell-based, PBMC; settings: read-out: Activity
# Summary of the method: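 Ficoll-isolated human PBMC, 1 × 10^6 cells/mL in supplemented RPMI 1640 with 10% FBS, exposed 18 h to 20 μM compound (DMSO ≤0.1% final) in triplicate. Metabolic activity read by MTS (CellTiter 96 AQueous One) and expressed relative to vehicle-treated control.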
# PBMC [4] = assay: Cytotoxicity against human PBMCs assessed as residual metabolic activity at 20 uM in presence of PMA and ionomycin after 18 hrs by MTS assay; assay type: ADME, cell-based
# Summary of the method: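 Human PBMC (1 × 10^6 cells/mL, triplicate) given 20 μM compound together with PMA 3.33 ng/mL and ionomycin 500 nM for 18 h. MTS metabolic activity compared with the PMA/ionomycin-only control.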
# PBMC [5] = assay: Immunomodulatory activity in human PBMCs assessed as increase in PMA/ionomycin-induced IL6 release at 20 uM incubated for 18 hrs by multiplexed cytokine assay; assay type: functional, cell-based; summary of the method: as §1
# PBMC [6] = assay: Immunomodulatory activity in human PBMCs assessed as increase in PMA/ionomycin-induced IL8 release at 20 uM incubated for 18 hrs by multiplexed cytokine assay; assay type: functional, cell-based
# [7] = biological target: T1, Nucleotide-binding oligomerization domain-containing protein 1 (Homo sapiens) (UniProt Q9Y239); assay: Agonist activity at human NOD1 expressed in Ramos blue cells assessed as stimulation of NF-kB/AP-1 activity at 20 uM incubated for 18 hrs using quanti blue assay based SEAP reporter gene assay; assay type: functional, cell-based
# T1 sequence (whole entry): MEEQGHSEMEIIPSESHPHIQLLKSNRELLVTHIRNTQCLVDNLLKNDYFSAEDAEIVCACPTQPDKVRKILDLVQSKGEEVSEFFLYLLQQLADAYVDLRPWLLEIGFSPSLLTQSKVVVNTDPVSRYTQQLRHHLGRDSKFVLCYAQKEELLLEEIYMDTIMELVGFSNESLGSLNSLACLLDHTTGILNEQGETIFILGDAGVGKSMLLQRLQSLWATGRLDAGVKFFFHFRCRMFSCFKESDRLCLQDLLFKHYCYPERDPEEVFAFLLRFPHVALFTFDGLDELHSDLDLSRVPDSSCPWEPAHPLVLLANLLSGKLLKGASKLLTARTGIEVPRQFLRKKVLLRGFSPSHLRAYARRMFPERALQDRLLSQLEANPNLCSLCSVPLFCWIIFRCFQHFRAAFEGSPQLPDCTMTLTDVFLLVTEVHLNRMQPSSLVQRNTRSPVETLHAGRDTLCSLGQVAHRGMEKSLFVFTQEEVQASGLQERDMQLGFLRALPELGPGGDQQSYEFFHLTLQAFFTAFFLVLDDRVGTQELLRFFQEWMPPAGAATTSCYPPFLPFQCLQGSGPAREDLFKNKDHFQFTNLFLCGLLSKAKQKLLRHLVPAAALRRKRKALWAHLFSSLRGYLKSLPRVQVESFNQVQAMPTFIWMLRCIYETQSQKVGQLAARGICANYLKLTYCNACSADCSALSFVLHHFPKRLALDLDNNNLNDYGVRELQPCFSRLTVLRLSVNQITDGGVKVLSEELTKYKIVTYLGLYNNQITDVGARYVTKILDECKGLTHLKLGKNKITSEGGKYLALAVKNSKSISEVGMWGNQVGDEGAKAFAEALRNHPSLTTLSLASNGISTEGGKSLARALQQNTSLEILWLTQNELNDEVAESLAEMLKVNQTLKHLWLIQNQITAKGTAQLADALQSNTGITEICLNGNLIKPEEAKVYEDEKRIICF
# Summary of the method: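 Ramos-Blue control cells (TLR3/7/9 and Nod1, no Nod2; stable NF-κB/AP-1-inducible SEAP reporter) at 1 × 10^6 cells/mL, exposed 18 h to 20 μM compound. SEAP in supernatant read with QUANTI-Blue reagent (3 h, 37 °C), absorbance 640 nm; activity compared with untreated cells.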
# PBMC [8] = assay: Immunomodulatory activity in human PBMCs assessed as increase in PMA/ionomycin-induced TNFalpha release at 20 uM incubated for 18 hrs by multiplexed cytokine assay; assay type: functional, cell-based; summary of the method: as §1
# [9] = biological target: Nucleotide-binding oligomerization domain-containing protein 2 (Homo sapiens) (UniProt Q9HC29); assay: Agonist activity at human Nod2 expressed in HEK293-blue cells assessed as increase in NF-kappaB transcriptional activity at 20 uM incubated for 18 hrs using quanti blue assay based SEAP reporter gene assay; assay type: functional, cell-based
# Summary of the method: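 HEK-Blue Nod2 cells (HEK293 stably coexpressing human Nod2 and NF-κB-inducible SEAP) at 1 × 10^6 cells/mL, treated 18 h with 20 μM compound. Supernatant SEAP measured with QUANTI-Blue, 3 h at 37 °C, absorbance 640 nm. Duplicates in three independent experiments, compared with untreated cells.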
# Sequence of Nucleotide-binding oligomerization domain-containing protein 2 (Homo sapiens) (Q9HC29 whole entry, the tested form may be a part): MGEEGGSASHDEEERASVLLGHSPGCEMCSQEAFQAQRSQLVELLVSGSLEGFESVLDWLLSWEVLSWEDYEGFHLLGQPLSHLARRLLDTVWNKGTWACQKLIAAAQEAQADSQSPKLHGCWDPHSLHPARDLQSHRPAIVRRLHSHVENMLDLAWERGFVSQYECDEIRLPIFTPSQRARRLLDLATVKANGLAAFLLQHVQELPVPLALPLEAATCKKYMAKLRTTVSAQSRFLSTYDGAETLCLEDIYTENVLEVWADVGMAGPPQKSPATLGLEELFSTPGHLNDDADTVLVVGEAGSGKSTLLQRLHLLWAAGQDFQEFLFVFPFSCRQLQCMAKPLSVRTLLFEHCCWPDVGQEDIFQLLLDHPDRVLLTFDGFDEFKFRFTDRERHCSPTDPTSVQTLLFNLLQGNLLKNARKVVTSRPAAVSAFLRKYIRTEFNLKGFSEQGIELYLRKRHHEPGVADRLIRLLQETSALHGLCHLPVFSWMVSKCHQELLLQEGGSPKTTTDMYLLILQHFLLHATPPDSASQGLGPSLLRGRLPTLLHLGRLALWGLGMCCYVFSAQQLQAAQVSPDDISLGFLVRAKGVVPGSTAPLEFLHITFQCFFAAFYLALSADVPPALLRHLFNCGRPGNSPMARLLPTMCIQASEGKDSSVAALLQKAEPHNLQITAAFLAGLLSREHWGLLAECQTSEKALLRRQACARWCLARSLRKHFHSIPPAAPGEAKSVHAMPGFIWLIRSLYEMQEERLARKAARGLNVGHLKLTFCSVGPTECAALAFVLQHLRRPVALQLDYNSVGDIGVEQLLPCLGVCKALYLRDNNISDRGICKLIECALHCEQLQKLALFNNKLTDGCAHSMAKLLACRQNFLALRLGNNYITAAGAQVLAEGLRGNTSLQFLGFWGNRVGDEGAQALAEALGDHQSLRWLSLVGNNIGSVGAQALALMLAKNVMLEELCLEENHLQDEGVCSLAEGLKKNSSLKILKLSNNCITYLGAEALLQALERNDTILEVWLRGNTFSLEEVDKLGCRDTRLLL
Compound,Activity [7],Activity [9],Activity (PBMC [1]),Activity (PBMC [2]),"viability at 18 h, 20 µM [3] [%]",Activity (PBMC [4]),Activity (PBMC [5]),Activity (PBMC [6]),Activity (PBMC [8])
CCOC(=O)CC[C@@H](NC(=O)[C@H](C)NC(=O)CNC(=O)c1cc2ccccc2[nH]1)C(N)=O,inactive,inactive,inactive,inactive,≥ 90,Non-toxic,inactive,inactive,inactive
CCOC(=O)CC[C@@H](NC(=O)[C@H](C)NC(=O)CNC(=O)c1cc2ccccc2[nH]1)C(=O)OCC,inactive,Active,Active,Active,≥ 90,Non-toxic,Active,inactive,Active
CCOC(=O)CC[C@@H](NC(=O)[C@H](C)NC(=O)C1=C2c3ccccc3S(=O)(=O)N2CCC1)C(=O)OCC,inactive,Active,Active,Active,≥ 90,Non-toxic,Active,inactive,–
CCCCOC(=O)[C@@H](CCC(N)=O)NC(=O)[C@H](C)NC(=O)[C@@H](C)O[C@H]1[C@H](O)[C@@H](CO)OC(O)[C@@H]1NC(C)=O (stereo partly drawn) [MURABUTIDE],inactive,Active,Active,Active,≥ 90,Non-toxic,–,inactive,Active

# Second part, led by results:
Activity [7],Activity [9],Compound,Activity (PBMC [1]),Activity (PBMC [2]),"viability at 18 h, 20 µM [3] [%]",Activity (PBMC [4]),Activity (PBMC [5]),Activity (PBMC [6]),Activity (PBMC [8])
inactive,–,CCOC(=O)CC[C@@H](NC(=O)[C@H](C)NC(=O)COCCN1C(=O)c2ccccc2S1(=O)=O)C(=O)OCC,inactive,inactive,≥ 90,Non-toxic,inactive,inactive,inactive
inactive,–,CCOC(=O)CC[C@@H](NC(=O)[C@H](C)NC(=O)CCCCN1C(=O)c2ccccc2S1(=O)=O)C(=O)OCC,inactive,inactive,≥ 90,Non-toxic,inactive,inactive,inactive
inactive,inactive,CCOC(=O)CC[C@@H](NC(=O)[C@H](C)NC(=O)CCCCN1C(=O)c2ccccc2S1(=O)=O)C(N)=O,inactive,inactive,≥ 90,Non-toxic,inactive,inactive,inactive
inactive,inactive,CCOC(=O)CC[C@@H](NC(=O)[C@H](C)NC(=O)COCCN1C(=O)c2ccccc2S1(=O)=O)C(N)=O,inactive,inactive,≥ 90,Non-toxic,inactive,inactive,inactive
